Reference: ChEMBL document CHEMBL3407339, “A novel series of thiazolyl-pyrazoline derivatives: synthesis and evaluation of antifungal activity, cytotoxicity and genotoxicity” (Eur J Med Chem, 2015)
In brackets after ≈: the same amount, converted by molar mass.

How the values were obtained:
[1] = system: [Candida] zeylanoides; experiment: Antifungal activity against Candida zeylanoides NRLL Y 1774 after 48 hrs by broth microdilution assay; assay type: functional; conditions: Dujonia zeylanoides, NRLL Y 1774, 48 h
In short: (§1)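 Broth microdilution of DMSO stocks serially diluted in sterile water (4 to 0.0039 mg/mL). Yeasts grown on SDA at 37 °C for 24 h, suspended in double-strength PDB at 10⁵ spores/mL. Incubated at 37 °C for 48 h, then sprayed with 0.5% aqueous TTC. MIC = lowest concentration inhibiting visible growth. Ketoconazole reference.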

[2] = system: Salmonella typhimurium; experiment: Mutagenicity in Salmonella typhimurium TA100 at 5 mg/ml after 48 hrs by AMES MPF assay in presence of Sprague-Dawley rat liver microsomal S9 fraction relative to baseline; assay type: toxicity, organism-based; conditions: salmonella enterica subsp. enterica serovar typhimurium
In short: (§2)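 Ames MPF fluctuation test with TA98/TA100. Overnight cultures (37 °C, 14–16 h) mixed with exposure medium; ±Aroclor-1254-induced rat liver S9 (final 4.5% v/v). Compounds in DMSO, 0.156–5 mg/mL. 90 min exposure at 37 °C, then indicator medium; 48 wells per concentration, 48 h at 37 °C, in triplicate. Yellow wells counted; fold induction over baseline (mean + 1 SD of zero-dose control).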

[3] = system: Salmonella typhimurium; experiment: Mutagenicity in Salmonella typhimurium TA100 at 1.25 mg/ml after 48 hrs by AMES MPF assay in absence of Sprague-Dawley rat liver microsomal S9 fraction relative to baseline; assay type: toxicity, organism-based; conditions: salmonella enterica subsp. enterica serovar typhimurium; in short: as §2
[4] = system: Salmonella typhimurium; experiment: Mutagenicity in Salmonella typhimurium TA98 at 0.156 mg/ml after 48 hrs by AMES MPF assay in absence of Sprague-Dawley rat liver microsomal S9 fraction relative to baseline; assay type: toxicity, organism-based; conditions: salmonella enterica subsp. enterica serovar typhimurium; in short: as §2
[5] = system: Salmonella typhimurium; experiment: Mutagenicity in Salmonella typhimurium TA100 at 0.156 mg/ml after 48 hrs by AMES MPF assay in presence of Sprague-Dawley rat liver microsomal S9 fraction relative to baseline; assay type: toxicity, organism-based; conditions: salmonella enterica subsp. enterica serovar typhimurium; in short: as §2
[6] = system: Salmonella typhimurium; experiment: Mutagenicity in Salmonella typhimurium TA98 at 1.25 mg/ml after 48 hrs by AMES MPF assay in absence of Sprague-Dawley rat liver microsomal S9 fraction relative to baseline; assay type: toxicity, organism-based; conditions: salmonella enterica subsp. enterica serovar typhimurium; in short: as §2
[7] = system: Salmonella typhimurium; experiment: Mutagenicity in Salmonella typhimurium TA98 at 0.156 mg/ml after 48 hrs by AMES MPF assay in presence of Sprague-Dawley rat liver microsomal S9 fraction relative to baseline; assay type: toxicity, organism-based; conditions: salmonella enterica subsp. enterica serovar typhimurium; in short: as §2
[8] = system: Salmonella typhimurium; experiment: Mutagenicity in Salmonella typhimurium TA98 at 2.5 mg/ml after 48 hrs by AMES MPF assay in presence of Sprague-Dawley rat liver microsomal S9 fraction relative to baseline; assay type: toxicity, organism-based; conditions: salmonella enterica subsp. enterica serovar typhimurium; in short: as §2
[9] = system: Salmonella typhimurium; experiment: Mutagenicity in Salmonella typhimurium TA100 at 1.25 mg/ml after 48 hrs by AMES MPF assay in presence of Sprague-Dawley rat liver microsomal S9 fraction relative to baseline; assay type: toxicity, organism-based; conditions: salmonella enterica subsp. enterica serovar typhimurium; in short: as §2
[10] = system: Salmonella typhimurium; experiment: Mutagenicity in Salmonella typhimurium TA100 at 2.5 mg/ml after 48 hrs by AMES MPF assay in absence of Sprague-Dawley rat liver microsomal S9 fraction relative to baseline; assay type: toxicity, organism-based; conditions: salmonella enterica subsp. enterica serovar typhimurium; in short: as §2
[11] = system: Nakaseomyces glabratus; experiment: Antifungal activity against Candida glabrata clinical isolate after 48 hrs by broth microdilution assay; assay type: functional; in short: as §1
[12] = system: Salmonella typhimurium; experiment: Mutagenicity in Salmonella typhimurium TA100 at 0.625 mg/ml after 48 hrs by AMES MPF assay in absence of Sprague-Dawley rat liver microsomal S9 fraction relative to baseline; assay type: toxicity, organism-based; conditions: salmonella enterica subsp. enterica serovar typhimurium; in short: as §2
[13] = system: A549; experiment: Antiproliferative activity against human A549 cells after 24 hrs by XTT assay; assay type: functional, cell-based; conditions: A549, 24 h
In short: (§3)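 A549 cells in RPMI and NIH/3T3 cells in DMEM, each with fetal calf serum, antibiotics and 7.5% NaHCO₃, at 37 °C, 5% CO₂. Seeded at 20,000 cells/well, 24 h, then compounds added in medium at 500–3.9 doses (final DMSO <0.1%) for 24 h. XTT read after 3 h at 480 nm (ref 680 nm). IC₅₀ by non-linear regression; triplicates; cisplatin control.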

[14] = system: Aspergillus parasiticus; experiment: Antifungal activity against Aspergillus parasiticus NRRL 465 after 72 hrs by broth microdilution assay; assay type: functional; conditions: NRRL 465, 72 h
In short: (§4)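 Compounds dissolved in DMSO, diluted in sterile distilled water from 4 to 0.0039 mg/mL. Molds grown on PDA at 25 °C for 5 days, suspended in double-strength PDB at 10⁵ spores/mL. Incubated at 25 °C for 72 h; mycelial growth read under stereo microscope. MIC = lowest concentration inhibiting visible growth. Ketoconazole reference.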

[15] = system: Pichia kudriavzevii; experiment: Antifungal activity against Candida krusei NRLL Y 7179 after 48 hrs by broth microdilution assay; assay type: functional; conditions: NRLL Y 7179, 48 h; in short: as §1
[16] = system: Salmonella typhimurium; experiment: Mutagenicity in Salmonella typhimurium TA100 at 0.3125 mg/ml after 48 hrs by AMES MPF assay in absence of Sprague-Dawley rat liver microsomal S9 fraction relative to baseline; assay type: toxicity, organism-based; conditions: salmonella enterica subsp. enterica serovar typhimurium; in short: as §2
[17] = Cytotoxicity against mouse NIH/3T3 cells after 24 hrs by XTT assay; assay type: cell-based; conditions: NIH3T3, 24 h; in short: as §3
[18] = system: Salmonella typhimurium; experiment: Mutagenicity in Salmonella typhimurium TA98 at 1.25 mg/ml after 48 hrs by AMES MPF assay in presence of Sprague-Dawley rat liver microsomal S9 fraction relative to baseline; assay type: toxicity, organism-based; conditions: salmonella enterica subsp. enterica serovar typhimurium; in short: as §2
[19] = system: Candida albicans; experiment: Antifungal activity against Candida albicans ATCC 90028 after 48 hrs by broth microdilution assay; assay type: functional; conditions: ATCC 90028, 48 h; in short: as §1
[20] = system: Salmonella typhimurium; experiment: Mutagenicity in Salmonella typhimurium TA98 at 0.625 mg/ml after 48 hrs by AMES MPF assay in absence of Sprague-Dawley rat liver microsomal S9 fraction relative to baseline; assay type: toxicity, organism-based; conditions: salmonella enterica subsp. enterica serovar typhimurium; in short: as §2
[21] = system: Candida parapsilosis; experiment: Antifungal activity against Candida parapsilosis NRLL Y 12696 after 48 hrs by broth microdilution assay; assay type: functional; conditions: Lodderomyces parapsilosis, NRLL Y 12696, 48 h; in short: as §1
[22] = system: Aspergillus niger; experiment: Antifungal activity against Aspergillus niger ATCC 1094 after 72 hrs by broth microdilution assay; assay type: functional; conditions: ATCC 1094, 72 h; in short: as §4
[23] = system: Candida tropicalis; experiment: Antifungal activity against Candida tropicalis NRLL Y 12968 after 48 hrs by broth microdilution assay; assay type: functional; conditions: NRLL Y 12968, 48 h; in short: as §1
[24] = system: Salmonella typhimurium; experiment: Mutagenicity in Salmonella typhimurium TA98 at 2.5 mg/ml after 48 hrs by AMES MPF assay in absence of Sprague-Dawley rat liver microsomal S9 fraction relative to baseline; assay type: toxicity, organism-based; conditions: salmonella enterica subsp. enterica serovar typhimurium; in short: as §2
[25] = system: Salmonella typhimurium; experiment: Mutagenicity in Salmonella typhimurium TA98 at 5 mg/ml after 48 hrs by AMES MPF assay in presence of Sprague-Dawley rat liver microsomal S9 fraction relative to baseline; assay type: toxicity, organism-based; conditions: salmonella enterica subsp. enterica serovar typhimurium; in short: as §2
[26] = system: Salmonella typhimurium; experiment: Mutagenicity in Salmonella typhimurium TA98 at 0.625 mg/ml after 48 hrs by AMES MPF assay in presence of Sprague-Dawley rat liver microsomal S9 fraction relative to baseline; assay type: toxicity, organism-based; conditions: salmonella enterica subsp. enterica serovar typhimurium; in short: as §2
[27] = system: Salmonella typhimurium; experiment: Mutagenicity in Salmonella typhimurium TA100 at 0.625 mg/ml after 48 hrs by AMES MPF assay in presence of Sprague-Dawley rat liver microsomal S9 fraction relative to baseline; assay type: toxicity, organism-based; conditions: salmonella enterica subsp. enterica serovar typhimurium; in short: as §2
[28] = system: Aspergillus flavus; experiment: Antifungal activity against Aspergillus flavus NRRL 980 after 72 hrs by broth microdilution assay; assay type: functional; conditions: NRRL 980, 72 h; in short: as §4
[29] = system: Salmonella typhimurium; experiment: Mutagenicity in Salmonella typhimurium TA98 at 5 mg/ml after 48 hrs by AMES MPF assay in absence of Sprague-Dawley rat liver microsomal S9 fraction relative to baseline; assay type: toxicity, organism-based; conditions: salmonella enterica subsp. enterica serovar typhimurium; in short: as §2
[30] = system: Salmonella typhimurium; experiment: Mutagenicity in Salmonella typhimurium TA100 at 2.5 mg/ml after 48 hrs by AMES MPF assay in presence of Sprague-Dawley rat liver microsomal S9 fraction relative to baseline; assay type: toxicity, organism-based; conditions: salmonella enterica subsp. enterica serovar typhimurium; in short: as §2
[31] = system: Salmonella typhimurium; experiment: Mutagenicity in Salmonella typhimurium TA98 at 0.3125 mg/ml after 48 hrs by AMES MPF assay in absence of Sprague-Dawley rat liver microsomal S9 fraction relative to baseline; assay type: toxicity, organism-based; conditions: salmonella enterica subsp. enterica serovar typhimurium; in short: as §2
[32] = system: Salmonella typhimurium; experiment: Mutagenicity in Salmonella typhimurium TA98 at 0.3125 mg/ml after 48 hrs by AMES MPF assay in presence of Sprague-Dawley rat liver microsomal S9 fraction relative to baseline; assay type: toxicity, organism-based; conditions: salmonella enterica subsp. enterica serovar typhimurium; in short: as §2
[33] = system: Salmonella typhimurium; experiment: Mutagenicity in Salmonella typhimurium TA100 at 0.3125 mg/ml after 48 hrs by AMES MPF assay in presence of Sprague-Dawley rat liver microsomal S9 fraction relative to baseline; assay type: toxicity, organism-based; conditions: salmonella enterica subsp. enterica serovar typhimurium; in short: as §2
[34] = system: Fusarium solani; experiment: Antifungal activity against Fusarium solani NRRL 13414 after 72 hrs by broth microdilution assay; assay type: functional; conditions: NRRL 13414, 72 h; in short: as §4
[35] = system: Salmonella typhimurium; experiment: Mutagenicity in Salmonella typhimurium TA100 at 5 mg/ml after 48 hrs by AMES MPF assay in absence of Sprague-Dawley rat liver microsomal S9 fraction relative to baseline; assay type: toxicity, organism-based; conditions: salmonella enterica subsp. enterica serovar typhimurium; in short: as §2
[36] = system: Salmonella typhimurium; experiment: Mutagenicity in Salmonella typhimurium TA100 at 0.156 mg/ml after 48 hrs by AMES MPF assay in absence of Sprague-Dawley rat liver microsomal S9 fraction relative to baseline; assay type: toxicity, organism-based; conditions: salmonella enterica subsp. enterica serovar typhimurium; in short: as §2

- MIC [1]: 250 µg/mL (≈ 568 µM)
- MIC [11]: 125 µg/mL (≈ 284 µM)
- IC50 [13]: > 500 µg/mL
- MIC [14]: 250 µg/mL (≈ 568 µM)
- MIC [15]: 250 µg/mL (≈ 568 µM)
- MIC [19]: 250 µg/mL (≈ 568 µM)
- MIC [21]: 250 µg/mL (≈ 568 µM)
- MIC [22]: 250 µg/mL (≈ 568 µM)
- MIC [23]: 250 µg/mL (≈ 568 µM)
- MIC [28]: 125 µg/mL (≈ 284 µM)
- MIC [34]: 250 µg/mL (≈ 568 µM)
SMILES: Fc1ccc(C2CC(c3ccc(Cl)s3)=NN2c2nc(-c3ccccc3)cs2)cc1 (stereo unspecified)
- fold change (FC) [2]: 4.38
- fold change (FC) [3]: 1.28
- fold change (FC) [4]: 0
- fold change (FC) [5]: 1.85
- fold change (FC) [6]: 0
- fold change (FC) [7]: 1.63
- fold change (FC) [8]: 0.27
- fold change (FC) [9]: 4.62
- fold change (FC) [10]: 2.88
- fold change (FC) [12]: 0.96
- fold change (FC) [16]: 0.32
- IC50 [17]: > 500 µg/mL
- fold change (FC) [18]: 0.68
- fold change (FC) [20]: 0.67
- fold change (FC) [24]: 0
- fold change (FC) [25]: 0.41
- fold change (FC) [26]: 1.08
- fold change (FC) [27]: 2.77
- fold change (FC) [29]: 0.67
- fold change (FC) [30]: 3.46
- fold change (FC) [31]: 0
- fold change (FC) [32]: 0.68
- fold change (FC) [33]: 3.23
- fold change (FC) [35]: 0.96
- fold change (FC) [36]: 0
